APP 5'UTR act: activates APP 5'UTR luciferase reporter; SH-SY5Y APP 5'UTR luciferase reporter, luminescence; zero percent = DMSO vehicle wells; activation, % at 2 µM; 190,000 tested, 1% active; AID 1276;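 active = activation above a set limit, based on mean plus 3 SD of controls, cut at about 140% in these data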
FLuc inhib CS: counter-screen for luciferase assay inhibitors: firefly luciferase inhibition; P08659; ATPLite firefly luciferase biochemical luminescence, 10 min; inhibition, % at 10 µM; 200,000 tested, 1.5% active;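 active = inhibition above about 50% when tested at 10 µM, limit read from the data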
Target sequence (P08659 whole entry, looked up): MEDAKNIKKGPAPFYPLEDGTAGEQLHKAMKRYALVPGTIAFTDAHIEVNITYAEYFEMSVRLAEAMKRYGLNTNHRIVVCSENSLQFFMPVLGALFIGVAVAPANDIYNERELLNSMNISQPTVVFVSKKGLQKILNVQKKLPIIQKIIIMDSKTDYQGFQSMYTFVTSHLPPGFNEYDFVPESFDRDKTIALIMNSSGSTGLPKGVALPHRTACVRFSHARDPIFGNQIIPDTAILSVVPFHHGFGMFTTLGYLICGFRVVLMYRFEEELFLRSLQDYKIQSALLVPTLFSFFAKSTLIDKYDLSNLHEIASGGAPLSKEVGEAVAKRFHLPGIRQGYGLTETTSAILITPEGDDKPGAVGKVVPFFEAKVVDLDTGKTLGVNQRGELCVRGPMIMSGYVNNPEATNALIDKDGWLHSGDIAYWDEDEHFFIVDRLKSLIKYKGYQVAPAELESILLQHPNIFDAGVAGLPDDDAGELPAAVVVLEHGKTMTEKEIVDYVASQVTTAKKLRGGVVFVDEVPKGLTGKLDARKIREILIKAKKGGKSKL
NF-kB neuron act: NF-kB expression increase, human neuronal cells; NF-kB reporter expression; active compounds read high; fold change at 12.5 µM; 190,000 tested, 1.6% active; in the data active = fold change above about 3.3
FLuc stim CS: firefly luciferase counter-screen for stimulation assays; P08659; ATPlite luciferase biochemical, luminescence, 10 min; 0 = ATP-free wells, 1 = DMSO control; activation factor at 10 µM; 200,000 tested, under 10 active; AID 1027;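 active = luciferase activation factor, scaled between plate controls, of at least 2 with compound at 10 µM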
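assay system = Luciferase/luciferin detection reagent, cell-free biochemical luciferase assay | also added = ATP substrate | times = 10 min post-reagent at room temperature | measured by = luminescence from luciferase reaction | measure = luciferase activation, seen as luminescence increase over controls | benchmarks = low control with PBS replacing ATP, high control enzyme plus ATP without compound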
STAT1 act: activators of IFN-gamma induced STAT1 signaling; NIH 3T3 STAT1-luciferase reporter, luminescence; 100% = IFN-gamma alone, no compound; activation (% of control), % at 5.5 µM; 200,000 tested, 2.6% active; AID 932;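 active = activation above the screen-wide mean activation plus 3 SD, cut at about 130% in these data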
A number is an active result; i = inactive; nt = no result given. The list is not random: actives were taken first. Their share in the collection is about 4.1%.

SMILES	APP 5'UTR act	FLuc inhib CS	NF-kB neuron act	FLuc stim CS	STAT1 act
O=C(Nc1ccc(Cl)cc1)Nc1cccnc1	i	i	i	i	i
COc1ccc2cc(C(=O)C3CCCN(C(=O)/C=C/c4ccccn4)C3)ccc2c1 (stereo not drawn)	i	i	i	i	i
CCCn1nnc2ccccc2c1=O	i	i	i	i	i
Cc1cccc(-c2noc(Cc3ccccc3)n2)c1	i	i	i	i	135
O=C(Nc1ccc(-c2cn3ccccc3n2)cc1)c1ccco1	i	86	i	i	144
Cn1cc(SCC(=O)NCCc2ccccc2)c2ccccc21	i	i	i	i	i
O=C(c1ccco1)N1N=C(c2ccc(Br)cc2)CC1(O)C(F)(F)F (stereo not drawn)	i	i	i	i	i
COc1ccc(C2C(=O)c3ccccc3C2=O)cc1	i	90	i	i	i
COc1ccccc1NS(=O)(=O)c1cccc(NC(=O)c2cc3ccccc3oc2=O)c1	i	i	i	i	140.5
CC(NCC(c1ccco1)N1CCCCC1)C(=O)NC1CCCC1 (stereo not drawn)	i	74	i	i	i
CCOc1ccc(-c2ccc(SCC(=O)Nc3nnc(CC)s3)nn2)cc1	i	65	i	i	i
c1ccc(CC2CCN(c3ncnc4sccc34)CC2)cc1	i	i	i	i	i
O=C(O)c1cccc(N/N=C/c2cccs2)c1	i	i	15	i	i
COc1cc(OC)cc(-c2ncc3ccccn23)c1	i	i	i	i	i
O=C(Nc1nccs1)c1ccc(-c2ccc(Cl)cc2Cl)o1	i	69	i	i	146
CCc1cc(C(=O)NNC(=S)Nc2ccccc2C)cs1	i	i	4.28	i	i
Cc1nc2ccc(NC(=O)CCS(=O)(=O)c3ccccc3)cc2s1	i	i	i	i	i
Cc1cnc(NC(=O)c2ccc3c(c2)C(=O)N(Cc2ccco2)C3=O)s1	i	i	i	i	i
COc1ccc2nc(NC(=O)CSc3nnc(-c4ccoc4C)n3C)sc2c1	i	60	i	i	130
COc1cccc(-c2ncc3ccccn23)c1	i	i	i	i	134.8
O=C(Nc1ccnc(-c2ccncc2)n1)C1CC1	i	i	i	i	i
Cc1nc(Oc2ccc(S(=O)(=O)N3CCOCC3)cc2Cl)c2c3c(sc2n1)CCCC3	i	i	i	i	i
COc1ccc(CCn2c(=O)[nH]c3cc(C(=O)N4CCN(c5ccccn5)CC4)ccc3c2=O)cc1OC	i	i	i	i	i
CN(C)c1oc(-c2ccccc2)nc1C#N	i	i	i	i	i
Cc1nn(C)cc1/C=C/C(=O)c1ccccc1	161.1	54.4	10.8	i	i
SMILES	APP 5'UTR act	FLuc inhib CS	NF-kB neuron act	FLuc stim CS	STAT1 act
O=C(CSc1ccc2ccccc2n1)c1ccc2c(c1)OCO2	i	i	i	i	134.1
O=S1(=O)N=C(Nc2ccc(O)cc2)c2ccccc21	i	i	i	i	i
O=C(NCC1CCCO1)c1ccc2nc(N3CCCCC3)sc2c1 (stereo not drawn)	i	i	i	i	130
O=C(NC1CCCCC1)C(c1ccc(Cl)cc1)N(C(=O)c1ccccn1)c1cccnc1 (stereo not drawn)	i	i	i	i	i
O=C(Cn1cnc2ccccc2c1=O)c1ccc2c(c1)OCCO2	150.6	i	3.65	i	136.8
COc1ccc(N(C(C)C(=O)Nc2cccnc2)S(C)(=O)=O)cc1 (stereo not drawn)	i	i	i	i	130
O=C(Nc1ccc(-c2noc(CCc3ccccc3)n2)cc1)c1ccco1	173	i	3.9	i	136
Cc1ccc(N(CC(=O)Nc2ccc(-c3nc4ccc(C)cc4s3)cc2)S(C)(=O)=O)cc1	i	i	i	i	139.7
CN1CCN(c2ccc([N+](=O)[O-])cc2C(=O)c2ccc(Br)cc2)CC1	i	i	i	i	i
COc1cc(OC)cc(-c2nc3ccccc3c(=O)o2)c1	i	i	i	i	i
O=C(NCCc1cn2ccsc2n1)C1CCCCC1	i	i	i	i	i
COc1ccccc1N1C(=O)C(Cl)=C(Nc2ccccc2O)C1=O	i	i	i	i	i
O=C(c1ccc2ccccc2c1)N1CCN(c2ccc([N+](=O)[O-])c(N3CCOCC3)c2)CC1	i	i	i	i	i
O=c1oc(-c2ccc(Br)o2)nc2ccccc12	i	i	i	i	i
O=C(NC(=S)Nc1ccccc1)c1ccc(Br)o1	i	i	i	i	138
O=C(/C=C\Nc1cccc(F)c1)c1cccs1	189	79	7.7	i	149
Cc1cccc(Cn2nc(-n3cccc3)c3c(C)cc(C)nc32)c1	i	i	i	i	i
O=C(NC1=NCCS1)c1cc2ccccc2o1	i	86.2	4.77	i	i
CCCCN(C)C(=O)C1CCC(=O)N(c2cc(OC)c(OC)c(OC)c2)C1c1ccc(OC)cc1 (stereo not drawn)	i	i	i	i	i
Cc1ccc(-c2nnc(SCc3ccccc3F)o2)cc1	142.3	i	7.34	i	135.2
CSc1nc(NC(C)(C)C)nc(Oc2ccc(=O)n(C)n2)n1	i	i	i	i	i
CCCC1(C)NC(=O)c2ccccc2O1 (stereo not drawn)	i	i	i	i	i
CCN(CC)CCN(Cc1cc2ccc(C)c(C)c2[nH]c1=O)C(=S)NCc1ccco1	i	i	i	i	i
Cn1c(=O)c(/C=C/c2ccccc2)nc2ccccc21	138.4	i	4.2	i	133.6
COC(=O)c1ccc2nc(NC(=O)C(C)C)sc2c1	i	60	6	i	134
SMILES	APP 5'UTR act	FLuc inhib CS	NF-kB neuron act	FLuc stim CS	STAT1 act
COc1cc(/C=N/NC(=O)Nc2ccccc2)ccc1OC(C)=O	i	i	i	i	142
Oc1cc(NCc2cccnc2)ccc1-c1nc2ccccc2o1	155	i	i	i	134
COc1ccc(C(=O)Nn2cnc3ccccc3c2=O)c(OC)c1	i	i	i	i	141
O=C(Nc1cccc2ccccc12)/C(Cl)=C/c1ccccc1	i	i	i	i	i
O=C(/C=C/Nc1ccccc1Oc1ccccc1)c1ccco1	i	i	i	i	i
Cc1ccc(CC2CC(=O)N(Cc3ccco3)C2=O)cc1 (stereo not drawn)	i	i	4.3	i	142.2
Cc1cc(C(=O)Cn2nc(C(=O)O)c3ccccc3c2=O)c(C)n1-c1ccccc1	i	92	i	i	i
O=C(O)CCCNC(=O)c1ccc(NC(=O)Cc2ccc(Cl)cc2)cc1	i	i	i	i	i
COc1ccc(NC(=O)/C(C#N)=C/c2ccc(Br)o2)cc1	i	i	i	i	i
O=C(N/N=C/c1ccccc1)c1[nH]ncc1Br	i	70	i	i	130
CN(C)c1ccc(N/C=C/C(=O)c2ccco2)cc1	nt	96	i	i	i
COc1ccc2c(c1)S/C(=C\C(=O)c1ccncc1)N2C	i	i	i	i	i
O=C(/C=C/c1cccc([N+](=O)[O-])c1)N1CCOCC1	i	i	i	i	i
CCC(=O)OCn1nnc2ccccc2c1=O	i	i	i	i	i
CCCS(=O)c1nc(C)cc(C)c1S(C)(=O)=O (stereo not drawn)	i	i	i	i	i
CCOC(=O)C1(Cc2ccc(OC)cc2)CCN(C(=O)c2ccoc2C)CC1	i	i	i	i	i
CC(=O)c1ccc(N=Nc2ccc(N(C)C)cc2)cc1	i	53	3.9	i	i
CN(C(=O)c1cccc(Nc2ccc(-c3ccc4c(c3)OCCO4)nn2)c1)C1CCCCC1	i	77	i	i	i
